How the values were obtained:
[1] = Cytotoxicity against MDCK cells assessed as drug level causing microscopically detectable alteration of normal cell morphology; type: cell-based, Canis lupus familiaris; conditions: dog
[2] = Cytotoxicity against human HeLa cells assessed as drug level causing microscopically detectable alteration of normal cell morphology after 3 days; type: cell-based
In short: (§1)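 Serial compound dilutions added to confluent HeLa or Vero monolayers. MCC = minimum concentration causing microscopically detectable alteration of cell morphology after 3 days of incubation.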

Influenza A virus H3N2 [3] = experiment: Antiviral activity against influenza H3N2 virus in MDCK cells assessed as reduction of virus-induced cytopathicity by MTS method; type: functional, organism-based
[4] = tested on: Human immunodeficiency virus 1; experiment: Antiviral activity against HIV1 3B in human CEM cells assessed as protection against virus-induced cytopathicity after 4 days; type: functional, organism-based; conditions: Human immunodeficiency virus 1, 3B, CCRF-CEM, 96 h
In short: (§2)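 CEM cells (~3 × 10⁵ cells/mL) infected with ~100 CCID₅₀ per mL of HIV-1 (IIIB) or HIV-2 (ROD), then seeded into wells containing compound dilutions. After 4 days at 37 °C, syncytium (giant cell) formation was examined microscopically. EC₅₀ = concentration protecting CEM cells from HIV cytopathicity by 50%.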

Feline coronavirus = experiment: Antiviral activity against Feline coronavirus in feline […] cells assessed as inhibition of virus-induced cytopathicity; type: functional, organism-based; conditions: Alphacoronavirus 1
[5] = tested on: Mammalian orthoreovirus 1; experiment: Antiviral activity against Reovirus 1 in african green monkey Vero cells assessed as protection against virus-induced cytopathicity; type: functional, organism-based; conditions: Mammalian orthoreovirus 1, Vero
In short: (§3)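 Confluent cell monolayers inoculated with 100 CCID₅₀ virus. After 1-2 h adsorption, residual virus removed and cultures incubated with varying compound concentrations. Cytopathicity scored once it reached completion in untreated infected controls. EC₅₀ = dose reducing virus-induced cytopathogenicity by 50%.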

Felid alphaherpesvirus 1 = experiment: Antiviral activity against Feline herpesvirus in feline […] cells assessed as inhibition of virus-induced cytopathicity; type: functional, organism-based
Influenza A virus H3N2 [6] = experiment: Antiviral activity against influenza H3N2 virus in MDCK cells assessed as reduction of virus-induced cytopathicity by visual cytopathic effect scoring method; type: functional, organism-based
Vaccinia virus = experiment: Antiviral activity against Vaccinia virus Lederle in human HEL cells assessed as protection against virus-induced cytopathicity; type: functional, organism-based; conditions: Orthopoxvirus vaccinia
Punta Toro virus = experiment: Antiviral activity against Punta Toro virus in african green monkey Vero cells assessed as protection against virus-induced cytopathicity; type: functional, organism-based; in short: as §3
[7] = Cytotoxicity against feline CRFK cells by MTS assay; type: cell-based, Felis catus; conditions: cat
[8] = tested on: Vesicular stomatitis virus; experiment: Antiviral activity against VSV in human HEL cells assessed as protection against virus-induced cytopathicity; type: functional, organism-based
Sindbis virus = experiment: Antiviral activity against Sindbis virus in african green monkey Vero cells assessed as protection against virus-induced cytopathicity; type: functional, organism-based; in short: as §3
[9] = tested on: Human immunodeficiency virus 2; experiment: Antiviral activity against HIV2 ROD in human CEM cells assessed as protection against virus-induced cytopathicity after 4 days; type: functional, organism-based; conditions: Human immunodeficiency virus 2, ROD, CCRF-CEM, 96 h; in short: as §2
Human respirovirus 3 = experiment: Antiviral activity against Parainfluenza virus type 3 in african green monkey Vero cells assessed as protection against virus-induced cytopathicity; type: functional, organism-based; conditions: Human respirovirus 3, Vero; in short: as §3
[10] = Cytotoxicity against african green monkey Vero cells assessed as drug level causing microscopically detectable alteration of normal cell morphology after 3 days; type: cell-based; conditions: chlorocebus sabaeus; in short: as §1
[11] = biological target: Human immunodeficiency virus type 1 reverse transcriptase (Human immunodeficiency virus 1, UniProt Q72547); experiment: Inhibition of HIV1 reverse transcriptase p66/p51; conditions: read-out: IC50
Human alphaherpesvirus 1 [12] = experiment: Antiviral activity against thymidine kinase deficient and acyclovir resistant HSV1 KOS in human HEL cells assessed as protection against virus-induced cytopathicity; type: functional, organism-based; conditions: Human alphaherpesvirus 1, KOS
[13] = biological target: Human immunodeficiency virus type 1 reverse transcriptase (Human immunodeficiency virus 1, UniProt Q72547, L100I); experiment: Inhibition of HIV1 reverse transcriptase p66/p51 L100I mutant; conditions: read-out: IC50
In short: (§4)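 Substrate was 0.5 µg poly(rA)/oligo(dT) 10:1 (0.3 µM 3′-OH ends) with 10 µM [³H]dTTP, at 37 °C. Acid-precipitable radioactivity was counted on GF/C filters after TCA washes.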

[14] = biological target: Human immunodeficiency virus type 1 reverse transcriptase (Human immunodeficiency virus 1, UniProt Q72547, Y181I); experiment: Inhibition of HIV1 reverse transcriptase p66/p51 Y181I mutant; conditions: read-out: IC50; in short: as §4
Influenza B virus [15] = experiment: Antiviral activity against influenza B virus in MDCK cells assessed as reduction of virus-induced cytopathicity by visual cytopathic effect scoring method; type: functional, organism-based
Influenza A virus [16] = experiment: Antiviral activity against influenza H1N1 virus in MDCK cells assessed as reduction of virus-induced cytopathicity by MTS method; type: functional, organism-based; conditions: Influenza A virus, H1N1, MDCK
Coxsackievirus B4 [17] = experiment: Antiviral activity against Coxsackievirus B4 in african green monkey Vero cells assessed as protection against virus-induced cytopathicity; type: functional, organism-based; conditions: Enterovirus B; in short: as §3
[18] = tested on: Respiratory syncytial virus; experiment: Antiviral activity against RSV Long in human HeLa cells assessed as protection against virus-induced cytopathicity; type: functional, organism-based; in short: as §3
[19] = Antiproliferative activity against human Molt4/C8 cells after 3 days; type: cell-based; conditions: MOLT-4, 72 h
In short: (§5)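 Cells seeded at 5 × 10⁴ to 7.5 × 10⁴ cells/200 µL with or without serial compound dilutions; incubated at 37 °C for 2 days (L1210) or 3 days (Molt4/C8, CEM). Cell numbers counted with a Coulter counter. CC₅₀ = concentration reducing proliferation by 50% versus untreated controls, read from plots of cell number (% of control) against concentration. Means of at least two independent experiments.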

[20] = Cytotoxicity against human HEL cells assessed as drug level causing microscopically detectable alteration of normal cell morphology after 3 days; type: cell-based
[21] = tested on: Vesicular stomatitis virus; experiment: Antiviral activity against VSV in human HeLa cells assessed as protection against virus-induced cytopathicity; type: functional, organism-based
Coxsackievirus B4 [22] = experiment: Antiviral activity against Coxsackievirus B4 in human HeLa cells assessed as protection against virus-induced cytopathicity; type: functional, organism-based; conditions: Enterovirus B; in short: as §3
Influenza A virus [23] = experiment: Antiviral activity against influenza H1N1 virus in MDCK cells assessed as reduction of virus-induced cytopathicity by visual cytopathic effect scoring method; type: functional, organism-based
[24] = Cytotoxicity against MDCK cells by MTS assay; type: cell-based, Canis lupus familiaris; conditions: dog
Human alphaherpesvirus 1 [25] = experiment: Antiviral activity against HSV1 KOS in human HEL cells assessed as protection against virus-induced cytopathicity; type: functional, organism-based; conditions: Human alphaherpesvirus 1, KOS
CCRF-CEM = experiment: Antiproliferative activity against human CEM cells after 3 days; type: cell-based; conditions: 72 h; in short: as §5
Human alphaherpesvirus 2 = experiment: Antiviral activity against HSV2 G in human HEL cells assessed as protection against virus-induced cytopathicity; type: functional, organism-based; conditions: Human alphaherpesvirus 2, strain G; in short: as §3
[26] = biological target: Human immunodeficiency virus type 1 reverse transcriptase (Human immunodeficiency virus 1, UniProt Q72547, K103N); experiment: Inhibition of HIV1 reverse transcriptase p66/p51 K103N mutant; conditions: read-out: IC50; in short: as §4
Influenza B virus [27] = experiment: Antiviral activity against influenza B virus in MDCK cells assessed as reduction of virus-induced cytopathicity by MTS method; type: functional, organism-based
L1210 = experiment: Antiproliferative activity against mouse L1210 cells after 2 days; type: cell-based; conditions: L1210, 48 h; in short: as §5

| Structure (SMILES) | MCC [1] [µM] | MCC at 72 h [2] [µM] | EC50 (Influenza A virus H3N2 [3]) [µM] | EC50 [4] [µM] | EC50 (Feline coronavirus) [µM] | EC50 [5] [µM] | EC50 (Felid alphaherpesvirus 1) [µM] | EC50 (Influenza A virus H3N2 [6]) [µM] | EC50 (Vaccinia virus) [µM] | EC50 (Punta Toro virus) [µM] | CC50 [7] [µM] | EC50 [8] [µM] | EC50 (Sindbis virus) [µM] | EC50 [9] [µM] | EC50 (Human respirovirus 3) [µM] | MCC at 72 h [10] [µM] | IC50 [11] [µM] | EC50 (Human alphaherpesvirus 1 [12]) [µM] | IC50 [13] [µM] | IC50 [14] [µM] | other results |
| --- | --- | --- | --- | --- | --- | --- | --- | --- | --- | --- | --- | --- | --- | --- | --- | --- | --- | --- | --- | --- | --- |
| Cc1cc(C)cc(S(=O)(=O)c2c(C(=O)NCC(N)=O)[nH]c3ccc(Br)cc23)c1 | 20 | 100 | > 4 | 0.0026 | > 20 | > 20 | > 20 | > 4 | > 20 | > 20 | 53 | > 20 | > 20 | 43 | > 20 | 100 | 0.026 | > 20 | 0.199 | 2.21 | EC50 (Influenza B virus [15]): > 4 µM; EC50 (Influenza A virus [16]): > 4 µM; EC50 (Coxsackievirus B4 [17]): > 20 µM; EC50 [18]: 20 µM; IC50 [19]: 17 µM; MCC at 72 h [20]: 100 µM; EC50 [21]: > 20 µM; EC50 (Coxsackievirus B4 [22]): 4 µM; EC50 (Influenza A virus [23]): > 4 µM; CC50 [24]: 9.8 µM; EC50 (Human alphaherpesvirus 1 [25]): > 20 µM; IC50 (CCRF-CEM): 31 µM; EC50 (Human alphaherpesvirus 2): > 20 µM; IC50 [26]: 0.782 µM; EC50 (Influenza B virus [27]): > 4 µM; IC50 (L1210): 40 µM |
| Cc1cc(C)cc(S(=O)(=O)c2c(C(=O)NCC(N)=O)[nH]c3ccc(Cl)c(F)c23)c1 | 20 | 100 | > 4 | 0.0031 | > 20 | > 20 | > 20 | > 4 | > 20 | > 20 | 71 | > 20 | > 20 | > 10 | > 20 | > 100 | 0.025 | > 20 | 0.319 | 2.46 | EC50 (Influenza B virus [15]): > 4 µM; EC50 (Influenza A virus [16]): > 4 µM; EC50 (Coxsackievirus B4 [17]): > 20 µM; EC50 [18]: 16 µM; IC50 [19]: 34 µM; MCC at 72 h [20]: 100 µM; EC50 [21]: > 20 µM; EC50 (Coxsackievirus B4 [22]): 9 µM; EC50 (Influenza A virus [23]): > 4 µM; CC50 [24]: 7.6 µM; EC50 (Human alphaherpesvirus 1 [25]): > 20 µM; IC50 (CCRF-CEM): 31 µM; EC50 (Human alphaherpesvirus 2): > 20 µM; IC50 [26]: 1.04 µM; EC50 (Influenza B virus [27]): > 4 µM; IC50 (L1210): 53 µM |

Source: ChEMBL document CHEMBL1153955, “Indolylarylsulfones bearing natural and unnatural amino acids. Discovery of potent inhibitors of HIV-1 non-nucleoside wild type and resistant mutant strains reverse transcriptase and coxsackie B4 virus” (J Med Chem, 2009)
